In PubChem BioAssay AID652011 (Sanford-Burnham Center for Chemical Genomics, 2013):

target: Hypoxia-inducible factor 1-alpha (Homo sapiens) (UniProt Q16665); assay: HIF reporter inhibition across pancreatic and renal lines – cell-based, luminescence, MIAPaCa-2, 786-0, panel, SAR follow-up (AID 652011); details: MIAPaCa-2/PANC HIF reporter, luciferase luminescence, desferoxamine, overnight, HIF1a, run 1; at 99 µM (top of the series)
Summary of the method: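 Probe or stimulus: desferoxamine stimulus / Schedule: overnight compound incubation at 37 °C, 10 min reagent / Dosing: compounds from 10 mM and 0.3125 mM stocks, 1% DMSO final / Signal: luciferase luminescence with One-Glo reagent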

Sequence of Hypoxia-inducible factor 1-alpha (Homo sapiens) (Q16665 whole entry, looked up): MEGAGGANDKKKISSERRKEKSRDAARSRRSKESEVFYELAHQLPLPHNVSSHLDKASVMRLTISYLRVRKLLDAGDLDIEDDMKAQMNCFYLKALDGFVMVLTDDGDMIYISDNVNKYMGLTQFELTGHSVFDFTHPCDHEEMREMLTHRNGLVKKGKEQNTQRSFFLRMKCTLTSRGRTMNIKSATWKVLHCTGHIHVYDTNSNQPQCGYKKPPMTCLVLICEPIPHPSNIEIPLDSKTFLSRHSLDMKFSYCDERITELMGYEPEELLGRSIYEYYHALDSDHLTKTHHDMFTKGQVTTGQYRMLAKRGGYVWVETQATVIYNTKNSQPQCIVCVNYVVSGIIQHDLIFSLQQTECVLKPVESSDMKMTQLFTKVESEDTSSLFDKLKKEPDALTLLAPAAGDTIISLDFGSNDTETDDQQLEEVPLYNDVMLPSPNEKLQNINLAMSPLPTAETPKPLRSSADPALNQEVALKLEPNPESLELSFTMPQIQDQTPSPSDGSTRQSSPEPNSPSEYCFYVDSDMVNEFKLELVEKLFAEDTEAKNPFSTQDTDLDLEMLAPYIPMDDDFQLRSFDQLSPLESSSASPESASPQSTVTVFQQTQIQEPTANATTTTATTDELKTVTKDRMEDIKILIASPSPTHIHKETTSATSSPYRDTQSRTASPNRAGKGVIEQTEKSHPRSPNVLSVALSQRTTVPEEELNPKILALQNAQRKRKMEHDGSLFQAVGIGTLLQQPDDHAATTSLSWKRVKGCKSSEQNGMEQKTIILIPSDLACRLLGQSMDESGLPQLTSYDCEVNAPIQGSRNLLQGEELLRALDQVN

| SMILES | inhibition [%] |
| --- | --- |
| CC(C)(C)c1ccc(-c2noc(CCC(=O)NC3CCCC3)n2)cc1 | 70.1 |
| O=C(O)CCc1nc(-c2ccccc2)no1 | 4.64 |
| CC(C)(C)c1ccc(-c2noc(CCC(=O)Nc3cccnc3)n2)cc1 | 98.9 |
| CNC(=O)CCc1nc(-c2ccc(C(C)(C)C)cc2)no1 | 21.1 |
| CNC(=O)CCc1nc(-c2ccc(C)cc2)no1 | 8.42 |
| CC(C)(C)c1ccc(-c2noc(CCC(=O)NC3CCC3)n2)cc1 | 31.6 |
| CCC(C)NC(=O)CCc1nc(-c2ccccc2)no1 (stereo not given) | -33.5 |
| CC(C)(C)c1ccc(-c2noc(CCC(=O)N3CCCCC3)n2)cc1 | 102 |
| CCCCc1ccc(-c2noc(CCC(=O)NC3CC3)n2)cc1 | 2.18 |
| CCNC(=O)CCc1nc(-c2ccccc2C)no1 | -25.2 |
| CCCCc1ccc(-c2noc(CCC(=O)NC(C)(C)C)n2)cc1 | 86.1 |
| CCc1ccc(-c2noc(CCC(=O)NC(C)(C)C)n2)cc1 | -38.3 |
| CCCCc1ccc(-c2noc(CCC(=O)NC(C)CC)n2)cc1 (stereo not given) | 29.2 |
| CCOc1ccccc1NC(=O)CCc1nc(-c2ccc(C(C)(C)C)cc2)no1 | 54.8 |
| CCCCc1ccc(-c2noc(CCC(=O)NCC)n2)cc1 | -6.32 |
| CCC(C)NC(=O)CCc1nc(-c2ccc(C(C)C)cc2)no1 (stereo not given) | -41.9 |
| COc1cccc(NC(=O)CCc2nc(-c3ccc(C(C)(C)C)cc3)no2)c1 | 74.5 |
| CNC(=O)CCc1nc(-c2ccc(F)cc2)no1 | -42.8 |
| CC(C)(C)c1ccc(-c2noc(CCC(=O)O)n2)cc1 | 94.7 |
| COc1ccccc1NC(=O)CCc1nc(-c2ccc(C(C)(C)C)cc2)no1 | 67.6 |
